Source: ChEMBL document CHEMBL1150813, “Triterpene saponins from Vietnamese ginseng (Panax vietnamensis) and their hepatocytoprotective activity” (J Nat Prod, 2001)

Experiments:
Type in all cases: functional
[1] = system: Hepatocyte; test: Hepatoprotective activity against D-galactosamine/TNFalpha-induced cell death in mouse hepatocytes assessed cell survival rate at 50 uM administered before 30 mins of TNFalpha challenge measured after 18 hrs by MTT assay
How it was run: (§1)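 Primary mouse hepatocytes, isolated by collagenase perfusion, were cultured in William's E medium with 10% calf serum, dexamethasone and insulin at 1.5×10^4 cells/well. TNF-α (100 ng/mL) was added 30 min later. Viability was read by MTT after 18 h. Values are mean ± SD, n = 4 (normal and control n = 8), with Student's t-test versus control.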

[2] = system: Hepatocyte; test: Hepatoprotective activity in mouse hepatocytes assessed protection against D-galactosamine/TNFalpha-induced cell death at 100 uM administered before 30 mins of TNFalpha challenge measured after 18 hrs; how it was run: as §1
[3] = system: Hepatocyte; test: Hepatoprotective activity in mouse hepatocytes assessed protection against D-galactosamine/TNFalpha-induced cell death at 200 uM administered before 30 mins of TNFalpha challenge measured after 18 hrs; how it was run: as §1
[4] = system: Hepatocyte; test: Hepatoprotective activity in mouse hepatocytes assessed protection against D-galactosamine/TNFalpha-induced cell death at 50 uM administered before 30 mins of TNFalpha challenge measured after 18 hrs; how it was run: as §1
[5] = system: Hepatocyte; test: Hepatoprotective activity in mouse hepatocytes assessed inhibition of D-galactosamine/TNFalpha-induced cell death dosed administered before 30 mins of TNFalpha challenge measured after 18 hrs; how it was run: as §1
[6] = system: Hepatocyte; test: Hepatoprotective activity in mouse hepatocytes assessed inhibition of D-galactosamine/TNFalpha-induced cell death at 100 uM administered before 30 mins of TNFalpha challenge measured after 18 hrs; how it was run: as §1
[7] = system: Hepatocyte; test: Hepatoprotective activity in mouse hepatocytes assessed inhibition of D-galactosamine/TNFalpha-induced cell death at 200 uM administered before 30 mins of TNFalpha challenge measured after 18 hrs; how it was run: as §1
[8] = system: Hepatocyte; test: Hepatoprotective activity in mouse hepatocytes assessed inhibition of D-galactosamine/TNFalpha-induced cell death at 50 uM administered before 30 mins of TNFalpha challenge measured after 18 hrs; how it was run: as §1
[9] = system: Hepatocyte; test: Hepatoprotective activity against D-galactosamine/TNFalpha-induced cell death in mouse hepatocytes assessed cell survival rate at 100 uM administered before 30 mins of TNFalpha challenge measured after 18 hrs by MTT assay; how it was run: as §1
[10] = system: Hepatocyte; test: Hepatoprotective activity against D-galactosamine/TNFalpha-induced cell death in mouse hepatocytes assessed cell survival rate at 200 uM administered before 30 mins of TNFalpha challenge measured after 18 hrs by MTT assay; how it was run: as §1

SMILES	Survival [1] [%]	Activity [2] [%]	Activity [3] [%]	Activity [4] [%]	IC50 [5] [µM]	inhibition (INH) [6] [%]	inhibition (INH) [7] [%]	inhibition (INH) [8] [%]	Survival [9] [%]	Survival [10] [%]
CC(C)=CCC[C@](C)(O[C@@H]1O[C@H](CO)[C@@H](O)[C@H](O)[C@H]1O)[C@H]1CC[C@]2(C)[C@@H]1[C@H](O)C[C@@H]1[C@@]3(C)CC[C@H](O)C(C)(C)[C@@H]3[C@@H](O[C@@H]3O[C@H](CO)[C@@H](O)[C@H](O)[C@H]3O)C[C@]12C [GINSENOSIDE RG1]	41.6	17.3	26.2	16.7	111	40.6	61.4	39.3	42	48.3
CC1(C)[C@@H](O[C@H]2O[C@H](C(=O)O)[C@@H](O)[C@H](O)[C@H]2O[C@@H]2O[C@H](C(=O)O)[C@@H](O)[C@H](O)[C@H]2O)CC[C@]2(C)[C@H]3C(=O)C=C4[C@@H]5C[C@@](C)(C(=O)O)CC[C@]5(C)CC[C@@]4(C)[C@]3(C)CC[C@@H]12 [GLYCYRRHIZIN]	33	4.8	8.7	1	> 200	11.1	20.3	11	33.4	36.2
CC1(C)O[C@](C)([C@H]2CC[C@]3(C)[C@@H]2[C@H](O)C[C@@H]2[C@@]4(C)CC[C@H](O)C(C)(C)[C@@H]4[C@@H](O[C@@H]4O[C@H](CO)[C@@H](O)[C@H](O)[C@H]4O)C[C@]23C)CC[C@H]1O [GINSENOSIDE R10]	41.1	12	7.6	16	–	28	17.8	37.6	38.3	35.2
CC(C)(O)[C@@H]1CC[C@@](C)([C@H]2CC[C@]3(C)[C@@H]2[C@H](O)C[C@@H]2[C@@]4(C)CC[C@H](O)C(C)(C)[C@@H]4[C@@H](O[C@@H]4O[C@H](CO)[C@@H](O)[C@H](O)[C@H]4O[C@@H]4OC[C@@H](O)[C@H](O)[C@H]4O)C[C@]23C)O1 [MAJONOSIDE R2]	41.1	19.3	35.5	16	82.4	55.2	83.3	37.5	46.4	54.8
CC(C)=CCC[C@](C)(O)[C@H]1CC[C@]2(C)[C@@H]1[C@H](O)C[C@@H]1[C@@]3(C)CC[C@H](O)C(C)(C)[C@@H]3[C@@H](O[C@@H]3O[C@H](CO)[C@@H](O)[C@H](O)[C@H]3O)C[C@]12C [GINSENOSIDE RH1]	38.1	15.6	34.3	11.7	105	36.6	80.5	27.4	40.8	54
CC(C)=CCC[C@](C)(O[C@@H]1O[C@H](CO)[C@@H](O)[C@H](O)[C@H]1O)[C@H]1CC[C@]2(C)[C@@H]1[C@H](O)C[C@@H]1[C@@]3(C)CC[C@H](O[C@@H]4O[C@H](CO)[C@@H](O)[C@H](O)[C@H]4O[C@@H]4O[C@H](CO)[C@@H](O)[C@H](O)[C@H]4O)C(C)(C)[C@@H]3CC[C@]12C [GINSENOSIDE RD]	35.3	8.4	16.8	7.4	–	19.5	39.1	17.5	35.9	41.8
CO[C@@](C)(CCC=C(C)C)[C@H]1CC[C@]2(C)[C@@H]1[C@H](O)C[C@@H]1[C@@]3(C)CC[C@H](O)C(C)(C)[C@@H]3[C@@H](O[C@@H]3O[C@H](CO)[C@@H](O)[C@H](O)[C@H]3O)C[C@]12C [GINSENOSIDE RH5]	36.9	–	–	13.1	–	27.9	-24	23.5	–	–
CC(C)=CC/C=C(\C)[C@H]1CC[C@]2(C)[C@@H]1[C@H](O)C[C@@H]1[C@@]3(C)CC[C@H](O)C(C)(C)[C@@H]3[C@@H](O[C@@H]3O[C@H](CO)[C@@H](O)[C@H](O)[C@H]3O)C[C@]12C [GINSENOSIDE RH4]	34	24.8	35.1	8	97	50.6	67.1	13.7	45	50
CC(C)=CCC[C@](C)(O[C@@H]1O[C@H](CO[C@@H]2O[C@H](CO)[C@@H](O)[C@H](O)[C@H]2O)[C@@H](O)[C@H](O)[C@H]1O)[C@H]1CC[C@]2(C)[C@@H]1[C@H](O)C[C@@H]1[C@@]3(C)CC[C@H](O[C@@H]4O[C@H](CO)[C@@H](O)[C@H](O)[C@H]4O[C@@H]4O[C@H](CO)[C@@H](O)[C@H](O)[C@H]4O)C(C)(C)[C@@H]3CC[C@]12C [GINSENOSIDE RB1]	34.4	8.5	13.7	6	–	19.8	31.9	14.3	36	39.6
CC(C)=CCC[C@](C)(O[C@@H]1O[C@H](CO)[C@@H](O)[C@H](O)[C@H]1O)[C@H]1CC[C@]2(C)[C@@H]1[C@H](O)C[C@@H]1[C@@]3(C)CC[C@H](O)C(C)(C)[C@@H]3[C@@H](O[C@@H]3O[C@H](CO)[C@@H](O)[C@H](O)[C@H]3O[C@@H]3O[C@@H](C)[C@H](O)[C@@H](O)[C@H]3O)C[C@]12C [GINSENOSIDE RE]	36.4	15.9	31.9	8.9	119	37	74.3	21.1	41.2	52.4
CC(C)=CCC[C@](C)(O[C@@H]1O[C@H](CO[C@@H]2O[C@@H](CO)[C@H](O)[C@H]2O)[C@@H](O)[C@H](O)[C@H]1O)[C@H]1CC[C@]2(C)[C@@H]1[C@H](O)C[C@@H]1[C@@]3(C)CC[C@H](O[C@@H]4O[C@H](CO)[C@@H](O)[C@H](O)[C@H]4O[C@@H]4O[C@H](CO)[C@@H](O)[C@H](O)[C@H]4O)C(C)(C)[C@@H]3CC[C@]12C [GINSENOSIDE RC]	32.1	1.9	–	3.2	–	4.4	-11.3	6.7	31.4	26.7
CC(C)=CCC[C@](C)(O[C@@H]1O[C@H](CO[C@@H]2OC[C@H](O)[C@H](O)[C@H]2O)[C@@H](O)[C@H](O)[C@H]1O)[C@H]1CC[C@]2(C)[C@@H]1[C@H](O)C[C@@H]1[C@@]3(C)CC[C@H](O[C@@H]4O[C@H](CO)[C@@H](O)[C@H](O)[C@H]4O[C@@H]4O[C@H](CO)[C@@H](O)[C@H](O)[C@H]4O)C(C)(C)[C@@H]3CC[C@]12C [GINSENOSIDE RB2]	36.7	21	43.3	7.6	105	48.8	100.8	22.1	44.7	60.3
C=C(C)C(=O)CC[C@](C)(O[C@@H]1O[C@H](CO)[C@@H](O)[C@H](O)[C@H]1O)[C@H]1CC[C@]2(C)[C@@H]1[C@H](O)C[C@@H]1[C@@]3(C)CC[C@H](O)C(C)(C)[C@@H]3[C@@H](O[C@@H]3O[C@H](CO)[C@@H](O)[C@H](O)[C@H]3O)C[C@]12C	35.6	12	20.5	8.2	–	28.3	48.2	19.2	38.4	44.3
CC(C)(O)[C@@H]1CC[C@@](C)([C@H]2CC[C@]3(C)[C@@H]2[C@H](O)C[C@@H]2[C@@]4(C)CC[C@H](O)C(C)(C)[C@@H]4[C@@H](O[C@@H]4O[C@H](CO)[C@@H](O)[C@H](O)[C@H]4O)C[C@]23C)O1	39.4	26.8	39	13.6	74.8	62.8	91.5	31.8	48.7	57.2
